Measurements collected from several papers.
Protocols differ between the studies behind these lines.
Phosphatidylserine lipase ABHD16A: Phosphatidylserine lipase ABHD16A (Homo sapiens, UniProt O95870)

CCCS(=O)(=O)Nc1ccc(F)c(C(=O)c2c[nH]c3ncc(Br)cc23)c1F  IC50 (Dual specificity mitogen-activated protein kinase kinase 4 (MAP2K4, Homo sapiens, UniProt P45985); enzyme activity, inhibitor, ADP detection): 1400 nM
CC(C)[C@@H]1NC(=O)[C@@H]2CCCN2C(=O)[C@H](Cc2ccccc2)NC(=O)CSC[C@@H](C(=O)N[C@@H](Cc2ccc(O)cc2)C(N)=O)NC(=O)[C@H](Cc2c[nH]c3ccccc23)NC(=O)[C@H](CCCCN)NC(=O)[C@H](Cc2ccccc2)N(C)C(=O)[C@H](Cc2ccccc2)NC1=O  IC50 (Stimulator of interferon genes protein (STING1, Homo sapiens, UniProt Q86WV6, H232R); ligand displacement, TR-FRET): 180 nM
N=C(N)NCCC[C@H](N)C(=O)O  Kd (Nitric oxide synthase, inducible (Nos2, Mus musculus, UniProt P29477); cell-free assay): 2600 nM
CC(=O)SCCNC(=O)CCNC(=O)[C@H](O)C(C)(C)COP(=O)(O)OP(=O)(O)OC[C@H]1O[C@@H](n2cnc3c(N)ncnc32)[C@H](O)[C@@H]1OP(=O)(O)O  IC50 (CAB1 (Saccharomyces cerevisiae, UniProt Q04430); enzyme activity, inhibitor): > 100000 nM
CC(C)C[C@H](NC(=O)[C@H](Cc1ccccc1)NC(=O)[C@H](Cc1ccc(O)cc1)NC(=O)CNC(=O)[C@H](CCCCN)NC(=O)[C@H](CO)NC(=O)[C@H](CCC(N)=O)NC(=O)CNC(=O)[C@@H](NC(=O)[C@H](CO)NC(=O)[C@@H]1CCCN1C(=O)[C@H](CO)NC(=O)[C@H](CCC(N)=O)NC(=O)[C@H](Cc1ccc(O)cc1)NC(=O)[C@H](CCC(=O)O)NC(=O)[C@H](C)NC(=O)[C@H](CCCCN)NC(=O)[C@@H](N)Cc1ccccc1)C(C)C)C(=O)N[C@@H](Cc1ccccc1)C(=O)N[C@@H](CCCNC(=N)N)C(=O)N1CCC[C@H]1C(=O)N[C@@H](CCCNC(=N)N)C(=O)N[C@@H](CC(N)=O)C(N)=O  EC50 (Neuromedin-U receptor 1 (NMUR1, Homo sapiens, UniProt Q9HB89); inositol phosphate, agonist, TR-FRET): 0.45 nM
O=C(CCCc1ccc(N(CCCl)CCCl)cc1)NCCC1CCN(CCOc2ccc(Oc3c(-c4ccc(O)cc4)sc4cc(O)ccc34)cc2)CC1  IC50 (Estrogen receptor beta (ESR2, Homo sapiens, UniProt Q92731); ligand displacement, radioligand): 67 nM
Oc1ccc(/C=C/c2cc(O)cc(O)c2)cc1  Kd (Troponin C, slow skeletal and cardiac muscles (TNNC1, Human, UniProt P63316); binding, NMR): 240000 nM
CCCCCCCCCCCCCC1OC(=O)/C1=C\CCCCCS(N)(=O)=O (stereo not drawn)  IC50 (Phosphatidylserine lipase ABHD16A; enzyme activity, inhibitor): 500 to 1000 nM
O=C(O)C1=CC(O)CC1 (stereo not drawn)  Ki (Calcium/calmodulin-dependent protein kinase type II subunit alpha (Rattus norvegicus, UniProt P11275); cell-free assay, radioligand; pH 6): 1580 nM
Nc1ccn([C@@H]2O[C@H](COP(=O)(O)OP(=O)(O)OP(O)(O)=S)[C@@H](O)[C@H]2O)c(=O)n1  Kd (virB (Shigella flexneri, UniProt P0A247); binding, ITC): 14300 nM
NC(=O)CCCC/C=C1\C(=O)OC1CCCCCCCCCc1ccccc1 (stereo not drawn)  IC50 (Phosphatidylserine lipase ABHD16A; enzyme activity, inhibitor): 200 to 500 nM
CC(=O)CC(=O)C(=O)O  Ki (4-hydroxy-tetrahydrodipicolinate synthase (dapA, Escherichia coli K-12, UniProt P0A6L2); enzyme activity, inhibitor, absorbance): 1400 nM
